The values that follow come from article PMC5669405 (Biochemistry and Biophysics Reports, 2015).

One data set is described as follows: Solubility check. It is filed as physicochemical.
The nature of data set [1]: MTT cell viability, compound alone. Format: cell-based, human. As to conditions: human, SH-SY5Y neuroblastoma cells. The method in brief:
(§1)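 Cells were SH-SY5Y grown in DMEM/F12 with 10% FBS at 37 °C and 5% CO₂, seeded at 5×10⁴ cells/well, and given fresh medium with 0.9 µM compound alone 24 h after plating. After 24 h, MTT (5 mg/mL stock) was added for 4 h, then isopropanol/0.04 mol/L HCl overnight. Read OD570 minus OD700, normalised to untreated and 100% death controls. Triplicate wells, three plates, mean±SEM, kept in the dark.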

Data set [2] concerns the target T1, Aβ (1–42) (Homo sapiens, UniProt P05067). The experiment in a line: SDS-PAGE and western blotting of Aβ. Format: biochemical. To be noted: for Smear bands in SDS-PAGE: 30 µM compound, 24 h, 37 °C; for Effects on Aβ aggregation (in words): derivatives without hydroxy groups on the aromatic groups. Summed up: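 Aβ(1–42) monomerized in HFIP (1 mM, 37 °C, 1 h), diluted to 10 µM in PBS with 30 µM test compound (final; DMSO vehicle), incubated 24 h at 37 °C. Diluted to 2.25 µM in unheated SDS buffer, run on 10–20% gels, blotted to PVDF and probed with 6E10 then HRP anti-mouse, with chemiluminescence detection. Band intensities per range were read against marker. Means±SEM, ≥3 independent experiments, ANOVA/Dunnett vs DMSO.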
Background: A western blot detects proteins with antibodies after separation by electrophoresis.

The subject of data set [3] is SH-SY5Y cells. The experiment in a line: MTT cell viability, compound alone. Format: cell-based, human. To be noted: SH-SY5Y, 24 h; for Viability C. Compound alone: 0.9 µM compound, mean±SEM. Summed up: as §1
Data set [4] deals with SH-SY5Y cells. The experiment in a line: MTT cell viability, simultaneous treatment with Aβ aggregates and the compounds. It is filed as cell-based, human. To be noted: 24 h, 0.3 µM Aβ aggregates, 0.9 µM compound. The method in brief: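 Aβ(1–42) was HFIP-pretreated, taken up at 5 mM in DMSO, diluted to 10 µM in PBS and aggregated 24 h at 37 °C. SH-SY5Y cells (5×10⁴/well, 24 h after plating) received 0.3 µM of these aggregates plus 0.9 µM compound together for 24 h. Read-out was MTT (4 h), OD570−OD700, as % of untreated and 100% death controls. Triplicate wells in ≥3 independent runs; ANOVA/Dunnett against DMSO vehicle.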

The next data set has as its system APP/PS1 mice. To be noted: cited from earlier work.
A further data set deals with Aβ. To be noted: cited from earlier work.
The target in another data set is Aβ aggregates (Homo sapiens, UniProt P05067). The experiment in a line: Thioflavin T fluorescence competition assay. Format: binding.
Data set [5] has as its target T1, Aβ (1–42). The experiment in a line: Native gel electrophoresis of Aβ. As to conditions: 30 µM compound, 24 h, 37 °C. Format: biochemical. The method in brief: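 HFIP-pretreated Aβ(1–42) (5 mM DMSO stock) was diluted to 10 µM in PBS with 30 µM compound (1.5 mM DMSO stock) and held 24 h at 37 °C in the dark; DMSO served as vehicle. Samples were brought to 2.25 µM in native sample buffer, run on 5–20% gels at 100 V for 4 h at 4 °C and transferred to PVDF. Blots used 6E10 anti-Aβ (1:1000), HRP anti-mouse (1:20,000) and chemiluminescence.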

A further data set deals with amyloid plaques. As to conditions: transgenic mouse model of AD, injection via the tail vein; cited from earlier work.
Where [6] appears, read: all ranges of 15–20, 20–37, 37–75, and 75–200 kDa.

T1 sequence (P05067 672-713): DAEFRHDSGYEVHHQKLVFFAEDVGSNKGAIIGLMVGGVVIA
Sequence of Aβ aggregates (P05067 672-713): as above

What is called viability is a read-out of living cells in per cent, often relative to untreated cells. As to `COc1cc(/C=C/C(=O)CC(=O)/C=C/c2ccc(O)c(OC)c2)ccc1O` [Cur, Curcumin, reference compound], the Solubility / precipitation entry in “Solubility check” (30 µM in PBS with DMSO) is “no precipitation”; in the data set “Solubility check” (200 µM solution) it was “clearly observed precipitates”. In addition, in data set [1], the viability at 24 h, 0.9 µM is 97.5 ± 7.3%.

Take `COc1cc(C=CC(=O)CC(=O)C=Cc2ccc(O)c(OC(F)(F)F)c2)ccc1O` [SY2, 1-[(4-Hydroxy-3-methoxy)phenyl]-7-[(4-hydroxy-3-trifluoromethoxy)phenyl]-1,6-heptadiene-3,5-dione]: the “Densities of the bands of Aβ (1–42) vs vehicle control (in words)” value (shortened to “Densities … vs vehicle control (in words)”) at Aβ (1–42) [2] (only in the range of 15–20 kDa) is “significant increases”. Moreover, in the data set on SH-SY5Y cells [3], the “Viability C. Compound alone” value is listed as 101.4±2.0%.

Consider `COc1cc(C=CC(=O)CC(=O)C=Cc2cc(C(F)(F)F)cc(C(F)(F)F)c2)ccc1O` [SY4, 1-[(4-Hydroxy-3-methoxy)phenyl]-7-[3,5-bis(trifluoromethyl)phenyl]-1,6-heptadiene-3,5-dione], for which the “Cell viability after simultaneous treatment vs vehicle control (in words)” value with SH-SY5Y cells [4] is recorded as “significant reduction in cell viability”. Moreover, the “Viability C. Compound alone” value with SH-SY5Y cells [3] is 91.6±3.2%.

A word on the IC50: it is the concentration that gives 50% inhibition. A higher IC50 goes with lower potency. As for `COC(=O)CCC(C(=O)C=Cc1ccc(O)c(OC(F)(F)F)c1)C(=O)C=Cc1ccc(O)c(OC(F)(F)F)c1` (stereo not drawn) [SY5, 1,7-bis (4′-hydroxy-3′-trifluoromethoxyphenyl)-4-methoxycarbonylethyl-1,6-heptadiene-3,5-dione], in the data set with APP/PS1 mice, the Amyloid deposition entry is “reduce amyloid deposition” and the Cognitive decline entry is “inhibit cognitive decline”. Further, the Solubility / precipitation entry in the data set “Solubility check” (30 µM in PBS with DMSO) is recorded as “no precipitation”. In addition, in the data set on Aβ (30 µM, ref our previous study), the “Inhibition of Aβ aggregation” value was “significant inhibition of Aβ aggregation”. The “Formation of higher molecular size Aβ aggregates” value in the data set with Aβ (incubated with Aβ during the aggregation state in vitro) is on record as “inhibit the formation of higher molecular size Aβ aggregates”. Besides, on Aβ aggregates, the IC50 amounted to 440 nM. At Aβ (1–42) [5], the “Smear bands in native-PAGE” value is on record as “Marked smear bands”. Besides, at Aβ (1–42) [2], the “Smear bands in SDS-PAGE” value is reported as “Marked smear bands”. Further, at Aβ (1–42) [2] (setting [6]), the “Densities … vs vehicle control (in words)” value is given as “significant increases”. In the data set on amyloid plaques, the “Binding to amyloid plaques in brain” value is reported as “bound to amyloid plaques” and the “Blood–brain barrier penetration” value is given as “penetrated the blood–brain barrier”. Further, in data set [1], the viability at 24 h, 0.9 µM worked out at 102 ± 3.6%.

In the case of `COc1ccc(C=CC(=O)CC(=O)C=Cc2ccc(OC)c(F)c2)cc1F` [SY9, 1,7-Bis[(3-fluoro-4-methoxy)phenyl]-1,6-heptadiene-3,5-dione], the “Effects on Aβ aggregation (in words)” value on Aβ (1–42) [2] is on record as “no effects on Aβ aggregation”. In addition, the “Viability C. Compound alone” value with SH-SY5Y cells [3] worked out at 94.2±2.5%.

As to `COC(=O)CCC(C(=O)C=Cc1cc(F)c(O)c(F)c1)C(=O)C=Cc1cc(F)c(O)c(F)c1` (stereo not drawn) [SY16, 1,7-Bis[(4-hydroxy-3,5-difluoro)phenyl]-4-methoxycarbonylethyl-1,6-hexadiene-3,5-dione], the “Viability C. Compound alone” value in the data set on SH-SY5Y cells [3] is 94.1±2.8%.

For the compound `COc1ccc(C=CC(=O)C(C)C(=O)C=Cc2ccc(OC)c(OC(F)(F)F)c2)cc1OC(F)(F)F` (stereo not drawn) [SY18, 1,7-Bis[(4-methoxy-3-trifluoromethoxy)phenyl]-4-methyl-1,6-hexadiene-3,5-dione], the “Effects on Aβ aggregation (in words)” value at Aβ (1–42) [2] is reported as “no effects on Aβ aggregation”. For the same compound, in the data set with SH-SY5Y cells [3] (0.9 µM), the “Cell viability after treatment with compound alone (in words)” value is on record as “significantly reduced cell viability”. The “Viability C. Compound alone” value with SH-SY5Y cells [3] was found to be 69.5±7.7 %.

Take `COCOc1ccc(C=CC(=O)C(CCC(=O)OC(C)(C)C)C(=O)C=Cc2ccc(OCOC)c(OC(F)(F)F)c2)cc1OC(F)(F)F` (stereo not drawn) [SY22, 1,7-Bis[(4-methoxymethoxy-3-trifluoromethoxy)phenyl]-4-(1,1-dimethylethoxy)carbonylethyl-1,6-hexadiene-3,5-dione]: the “Effects on Aβ aggregation (in words)” value at Aβ (1–42) [2] was “no effects on Aβ aggregation”. Also, in the data set on SH-SY5Y cells [3], the “Viability C. Compound alone” value is given as 95.8±3.6%.

On to `COC(=O)CCC(C(=O)C=Cc1ccc(O)c(OC)c1)C(=O)C=Cc1ccc(O)c(OC)c1` (stereo not drawn) [SY23, 1,7-Bis[(4-hydroxy-3-methoxy)phenyl]-4-methoxycarbonylethyl-1,6-heptadiene-3,5-dione], for which, in the data set on SH-SY5Y cells [3], the “Viability C. Compound alone” value was determined as 97.9±2.4%.

For `O=C(C=Cc1ccc(O)c(OC(F)(F)F)c1)C(CCOCCOCCOCCOC1CCCCO1)C(=O)C=Cc1ccc(O)c(OC(F)(F)F)c1` (stereo not drawn) [SY27, 1,7-Bis[(4-hydroxy-3-trifluoromethoxy)phenyl]-4-[11-(2-tetrahydropyranyloxy)-3,6,9-trioxaundec-1yl]-1,6-heptadiene-3,5-dione], the “Viability C. Compound alone” value in the data set with SH-SY5Y cells [3] is 98.5±5.3%.

Consider `O=C(C=Cc1ccc(O)c(OC(F)(F)F)c1)C(CCOC1CCCCO1)C(=O)C=Cc1ccc(O)c(OC(F)(F)F)c1` (stereo not drawn) [SY33, 1,7-Bis[(4-hydroxy-3-trifluoromethoxy)phenyl]-4-(2-tetrahydropyranyloxy)ethyl-1,6-heptadiene-3,5-dione], for which, in the data set “Solubility check” (30 µM in PBS with DMSO), the Solubility / precipitation result is recorded as “no precipitation”. Further, the “Smear bands in native-PAGE” value on Aβ (1–42) [5] is “Marked smear bands”. Besides, the “Smear bands in SDS-PAGE” value at Aβ (1–42) [2] was “Marked smear bands”. In addition, on Aβ (1–42) [2] (setting [6]), the “Densities … vs vehicle control (in words)” value is recorded as “significant increases”. For the same compound, the “Viability C. Compound alone” value in the data set with SH-SY5Y cells [3] is recorded as 97.8±4.2%.

For `COC(=O)COc1ccc(C=CC(=O)CC(=O)C=Cc2ccc(O)c(OC)c2)cc1OC` [SY35, 1-[(4-Hydroxy-3-methoxy)phenyl]-7-[(3-methoxy-4-methoxycarbonylmethoxy)phenyl]-1,6-heptadiene-3,5-dione], the “Viability C. Compound alone” value in the data set on SH-SY5Y cells [3] was found to be 93.7±2.9%.

As for `COC(=O)CCC(C(=O)C=Cc1ccc(O)c(OC(F)(F)F)c1)C(=O)C=Cc1ccco1` (stereo not drawn) [SY37, 1-[(4-Hydroxy-3-trifluoromethoxy)phenyl]-7-(2-furyl)-4-methoxycarbonylethyl-1,6-heptadiene-3,5-dione], at Aβ (1–42) [2] (only in the range of 20–37 kDa), the “Densities … vs vehicle control (in words)” value is recorded as “significant increases”. Further, in the data set with SH-SY5Y cells [3], the “Viability C. Compound alone” value is on record as 93.0±4.1%.

Regarding `COC(=O)CCC(C(=O)C=Cc1ccc(O)c(F)c1)C(=O)C=Cc1ccc(O)c(F)c1` (stereo not drawn) [SY38, 1,7-Bis[(4-hydroxy-3-fluoro)phenyl]-4-methoxycarbonylethyl-1,6-heptadiene-3,5-dione], the “Densities … vs vehicle control (in words)” value on Aβ (1–42) [2] (only in the range of 20–37 kDa) was “significant increases”. Moreover, in the data set on SH-SY5Y cells [3], the “Viability C. Compound alone” value was 91.6±3.9%.

For `CCC(C(=O)C=Cc1ccc(O)c(OC(F)(F)F)c1)C(=O)C=Cc1ccc(O)c(OC(F)(F)F)c1` (stereo not drawn) [SY41, 1,7-Bis[(4-hydroxy-3-trifluoromethoxy)phenyl]-4-ethyl-1,6-heptadiene-3,5-dione], the “Viability C. Compound alone” value in the data set with SH-SY5Y cells [3] amounted to 93.4±5.9%.

For the compound `COc1ccc(C=CC(=O)C(CCC(=O)OC(C)(C)C)C(=O)C=Cc2ccc(OC)c(F)c2)cc1F` (stereo not drawn) [SY42, 1,7-Bis[(3-fluoro-4-methoxy)phenyl]-4-(1,1-dimethylethoxy)carbonylethyl-1,6-heptadiene-3,5-dione], on Aβ (1–42) [2], the “Effects on Aβ aggregation (in words)” value is listed as “no effects on Aβ aggregation”. Further, the “Viability C. Compound alone” value with SH-SY5Y cells [3] is 88.6±6.3%.
